Test results reported in ChEMBL document CHEMBL1151981, “Bioactive pyridine-N-oxide disulfides from Allium stipitatum” (J Nat Prod, 2009).
Converted amounts (≈) assume the structure as drawn. The source made the active and inactive calls. No cut-off for these calls is given here.

Experiments:
[1] = test system: Mycobacterium tuberculosis; test: Upregulation of Rv1334 RNA expression in Mycobacterium tuberculosis H37Rv ATCC 27294 at 2 to 10 ug/ml after 6 hrs by microarray analysis; assay type: functional, organism-based
Method in brief: (§1)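 H37Rv grown in 7H9 with 0.2% glycerol, 0.5% BSA fraction V, 0.05% Tween 80, 0.08% NaCl and 0.2% glucose to OD650 0.3. Treated with 2, 5 or 10 µg/mL compound, or matching DMSO, for 6 h. RNA isolated, labelled cDNA hybridised to microarrays. Predictive genes found by class prediction analysis.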

[2] = test system: Mycobacterium tuberculosis; test: Upregulation of clpB RNA expression in Mycobacterium tuberculosis H37Rv ATCC 27294 at 2 to 10 ug/ml after 6 hrs by microarray analysis; assay type: functional, organism-based; method in brief: as §1
[3] = test system: Mycolicibacterium smegmatis; test: Antibacterial activity against Mycobacterium smegmatis after 72 hrs; assay type: functional
Method in brief: (§2)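 Fast-growing mycobacteria obtained from NCTC; cultures grown on Columbia blood agar with 7% defibrinated horse blood at 37 °C for 72 h before MIC determination. Ethambutol and isoniazid served as positive controls.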

HT-29 = test: Cytotoxicity against human HT-29 cells after 96 hrs by sulforhodamine B assay; assay type: functional, cell-based; conditions: HT-29, 96 h
Method in brief: (§3)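 SRB assay. Cells seeded at 4000/well in DMEM and allowed to attach overnight at 37 °C, 5% CO2. Exposed in quadruplicate to freshly made compound, 0.1–25 µM, for 96 h. Fixed with ice-cold 10% TCA for 30 min, stained with 0.4% SRB in 1% acetic acid for 15 min. Absorbance read at 540 nm as % of untreated control; IC50 derived from means.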

[4] = test system: Mycobacterium tuberculosis; test: Upregulation of Rv3054c RNA expression in Mycobacterium tuberculosis H37Rv ATCC 27294 at 2 to 10 ug/ml after 6 hrs by microarray analysis; assay type: functional, organism-based; method in brief: as §1
Staphylococcus aureus [5] = test: Antibacterial activity against tetracycline-effluxing Staphylococcus aureus XU212 after 72 hrs; assay type: functional; conditions: XU212, 72 h
Method in brief: (§4)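 S. aureus strains tested in a MIC assay; norfloxacin and oxacillin used as positive controls.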

[6] = test system: Mycobacterium tuberculosis; test: Effect on trxC RNA expression in Mycobacterium tuberculosis H37Rv ATCC 27294 at 2 to 10 ug/ml after 6 hrs by microarray analysis; assay type: functional, organism-based; method in brief: as §1
A549 = test: Cytotoxicity against human A549 cells after 96 hrs by sulforhodamine B assay; assay type: functional, cell-based; conditions: A549, 96 h; method in brief: as §3
[7] = test system: Mycobacterium tuberculosis; test: Upregulation of dnaK RNA expression in Mycobacterium tuberculosis H37Rv ATCC 27294 at 2 to 10 ug/ml after 6 hrs by microarray analysis; assay type: functional, organism-based; method in brief: as §1
[8] = test system: Mycobacterium tuberculosis; test: Upregulation of hsp RNA expression in Mycobacterium tuberculosis H37Rv ATCC 27294 at 2 to 10 ug/ml after 6 hrs by microarray analysis; assay type: functional, organism-based; method in brief: as §1
[9] = test system: Mycobacterium tuberculosis; test: Antibacterial activity against Mycobacterium tuberculosis H37Rv ATCC 27294 assessed as decrease in viable bacterial counts at 0.01 to 5 ug/ml after 14 days by spot-culture growth inhibition assay; assay type: functional, organism-based
Method in brief: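 Mid-exponential cultures (BCG rotated in 7H9/ADC/Tween 80; H37Rv standing in 7H9/OADC/Tween 80) diluted to 10³ cells/mL. 5 µL spotted onto 7H10 agar with 10% OADC containing compound at 0.01, 0.1, 0.5, 1 and 5 µg/mL. Incubated at 37 °C for 14 days. MIC taken as lowest concentration with no growth; no-compound well as growth control.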

[10] = test system: Mycobacterium tuberculosis; test: Effect on trxB2 RNA expression in Mycobacterium tuberculosis H37Rv ATCC 27294 at 2 to 10 ug/ml after 6 hrs by microarray analysis; assay type: functional, organism-based; method in brief: as §1
Mus musculus [11] = test: Toxicity in C57BL/6 mouse assessed as lethality at 300 mg/kg administered as single dose via oral gavage for 3 days measured 2 days after final dose; assay type: organism-based; design: dose 300 mg/kg, route oral; conditions: in vivo, 48 h
Method in brief: (§5)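 Female C57BL/6 mice, three per dose, got a single oral gavage dose of 30, 100 or 300 mg/kg. Observed at 4 and 6 h after dosing, then twice daily for 1 week. The tabulated data describe 3-day dosing.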

Staphylococcus aureus [12] = test: Antibacterial activity against Staphylococcus aureus SA1199B overexpressing NorA efflux pump after 72 hrs; assay type: functional
[13] = Toxicity in C57BL/6 mouse assessed as maximum tolerated dose administered as single dose via oral gavage for 3 days measured twice daily for 1 week after final dose; assay type: organism-based; conditions: in vivo; method in brief: as §5
[14] = test system: Mycobacterium tuberculosis; test: Antibacterial activity against Mycobacterium tuberculosis infected in GKO C57BL/6 mouse assessed as bacterial number in lung at 30 mg/kg/day administered 14 days postinfection via oral gavage for nine consecutive days measured on day 24 postinfection; assay type: functional
Method in brief: (§6)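 Female GKO C57BL/6 mice, 8–10 weeks old, infected by low-dose aerosol with M. tuberculosis Erdman (50–100 CFU uptake confirmed day 1). Daily oral gavage in 0.5% methyl cellulose from day 14 for nine consecutive days; isoniazid given at 25 mg/kg/day. Five mice per group, with untreated and pretreatment controls. Lung and spleen CFU log-transformed; one-way ANOVA with Tukey test.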

[15] = test system: Mycobacterium tuberculosis; test: Upregulation of dnaJ RNA expression in Mycobacterium tuberculosis H37Rv ATCC 27294 at 2 to 10 ug/ml after 6 hrs by microarray analysis; assay type: functional, organism-based; method in brief: as §1
[16] = test system: Mycolicibacterium smegmatis; test: Inhibition of fatty acid biosynthesis in Mycobacterium smegmatis assessed as inhibition of [14C]acetate incorporation into soluble lipid at 30 ug/ml treated 2 hrs before [14C]acetate addition measured after 2 hrs of [14C]acetate infusion by whole-cell assay; assay type: functional, organism-based
Method in brief: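 Replicating M. smegmatis whole cells exposed to compound at 30 µg/mL for 2 h, then [1-14C]acetate added for a further 2 h. Soluble lipids (mostly fatty acids) extracted and counts per minute compared with untreated control.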

Mycolicibacterium phlei = test: Antibacterial activity against Mycobacterium phlei after 72 hrs; assay type: functional; method in brief: as §2
[17] = Cytotoxicity against human WI38 cells after 96 hrs by sulforhodamine B assay; assay type: cell-based; conditions: WI-38, 96 h; method in brief: as §3
[18] = test system: Mycolicibacterium smegmatis; test: Antibacterial activity against Mycobacterium smegmatis mc2 2700 after 72 hrs; assay type: functional; conditions: mc2 2700, 72 h
Mus musculus [19] = test: Toxicity in C57BL/6 mouse assessed as adverse effect at 30 mg/kg administered as single dose via oral gavage for 3 days measured after 3 days post final dose; assay type: organism-based; design: dose 30 mg/kg, route oral; conditions: in vivo, 72 h
[20] = test system: Mycobacterium tuberculosis; test: Upregulation of Rv3463 RNA expression in Mycobacterium tuberculosis H37Rv ATCC 27294 at 2 to 10 ug/ml after 6 hrs by microarray analysis; assay type: functional, organism-based; method in brief: as §1
[21] = test system: Mycobacterium tuberculosis; test: Antibacterial activity against Mycobacterium tuberculosis infected in GKO C57BL/6 mouse assessed as bacterial number in spleen at 30 mg/kg/day administered 14 days postinfection via oral gavage for nine consecutive days measured on day 24 postinfection; assay type: functional; method in brief: as §6
[22] = test system: Mycobacterium tuberculosis; test: Upregulation of Rv1335 RNA expression in Mycobacterium tuberculosis H37Rv ATCC 27294 at 2 to 10 ug/ml after 6 hrs by microarray analysis; assay type: functional, organism-based; method in brief: as §1
MCF7 = test: Cytotoxicity against human MCF7 cells after 96 hrs by sulforhodamine B assay; assay type: functional, cell-based; conditions: MCF7, 96 h; method in brief: as §3
[23] = test system: Mycobacterium tuberculosis; test: Upregulation of sigH RNA expression in Mycobacterium tuberculosis H37Rv ATCC 27294 at 2 to 10 ug/ml after 6 hrs by microarray analysis; assay type: functional, organism-based; method in brief: as §1
Mus musculus [24] = test: Toxicity in C57BL/6 mouse assessed as transient lethargy at 100 mg/kg administered as single dose via oral gavage for 3 days measured 3 days after final dose; assay type: organism-based; design: dose 100 mg/kg, route oral; conditions: in vivo, 72 h
Staphylococcus aureus [25] = test: Antibacterial activity against Staphylococcus aureus EMRSA15 after 72 hrs; assay type: functional; conditions: EMRSA15, 72 h; method in brief: as §4
[26] = test system: Mycolicibacterium fortuitum; test: Antibacterial activity against Mycobacterium fortuitum after 72 hrs; assay type: functional; method in brief: as §2
Mus musculus [27] = test: Toxicity in C57BL/6 mouse assessed as lethality at 300 mg/kg administered as single dose via oral gavage for 3 days measured 3 days after final dose; assay type: organism-based; design: dose 300 mg/kg, route oral; conditions: in vivo, 72 h; method in brief: as §5
[28] = test system: Mycobacterium tuberculosis; test: Upregulation of Rv0331 RNA expression in Mycobacterium tuberculosis H37Rv ATCC 27294 at 2 to 10 ug/ml after 6 hrs by microarray analysis; assay type: functional, organism-based; method in brief: as §1
[29] = Toxicity in C57BL/6 mouse assessed as maximum tolerated dose administered as single dose via oral gavage for 3 days measured 6 hrs after final dose; assay type: organism-based; conditions: in vivo; method in brief: as §5
[30] = test system: Mycobacterium tuberculosis; test: Antibacterial activity against Mycobacterium tuberculosis H37Rv ATCC 27294 assessed as decrease in viable bacterial counts at 1.25 ug/ml after 7 days by spot-culture growth inhibition assay; assay type: functional
[31] = Toxicity in C57BL/6 mouse assessed as maximum tolerated dose administered as single dose via oral gavage for 3 days measured 4 hrs after final dose; assay type: organism-based; conditions: in vivo; method in brief: as §5

With `CSSc1cccc[n+]1[O-]` the Activity [1] was “Active”, the Activity [2] was “Active” and the MIC [3] was 8 mg/L (≈ 46.2 µM). The IC50 (HT-29) was 1.84 µM, the Activity [4] was “Active” and the MIC (Staphylococcus aureus [5]) was 1 mg/L (≈ 5.77 µM). For the same compound, the Activity [6] was “Active”, the IC50 (A549) was 0.22 µM and the Activity [7] was “Active”. For the same compound, the Activity [8] was “Active”, the Activity [9] was “Active” and the Activity [10] was “Active”. For the same compound, the Activity (Mus musculus [11]) was “Toxic”, the MIC (Staphylococcus aureus [12]) was 2 mg/L (≈ 11.5 µM) and the MTD at 168 h [13] was 30 mg/kg. For the same compound, the log10cfu [14] was 8.17, the Activity [15] was “Active” and the inhibition [16] was “Active”. It also gave an MIC (Mycolicibacterium phlei) of 2 mg/L (≈ 11.5 µM), an IC50 [17] of 0.8 µM and an MIC [18] of 8 mg/L (≈ 46.2 µM). The Activity (Mus musculus [19]) was “Non-toxic”, the Activity [20] was “Active” and the log10cfu [21] was 6.17. For the same compound, the Activity [22] was “Active”, the IC50 (MCF7) was 0.35 µM and the Activity [23] was “Active”. For the same compound, the Activity (Mus musculus [24]) was “Toxic”, the MIC (Staphylococcus aureus [25]) was 0.5 mg/L (≈ 2.89 µM) and the MIC [26] was 8 mg/L (≈ 46.2 µM). The Activity (Mus musculus [27]) was “Toxic”, the Activity [28] was “Active” and the MTD at 6 h [29] was 30 mg/kg. It also gave an Activity [30] of 99% and an MTD at 4 h [31] of 30 mg/kg.
